In ChEMBL document CHEMBL4425096, “Synthesis and Biological Evaluation of 4-Anilino-quinazolines and -quinolines as Inhibitors of Breast Cancer Resistance Protein (ABCG2)” (J Med Chem, 2016):

Key:
[1] = target: T1, Broad substrate specificity ATP-binding cassette transporter ABCG2 (Homo sapiens, UniProt Q9UNQ0); assay: Inhibition of c-terminal GFP-tagged human ABCG2 expressed in MDCK2 cells preincubated for 30 mins before Hoechst 33342 addition by Hoechst 33342 accumulation assay; assay type: cell-based
T1 sequence (Q9UNQ0 whole entry): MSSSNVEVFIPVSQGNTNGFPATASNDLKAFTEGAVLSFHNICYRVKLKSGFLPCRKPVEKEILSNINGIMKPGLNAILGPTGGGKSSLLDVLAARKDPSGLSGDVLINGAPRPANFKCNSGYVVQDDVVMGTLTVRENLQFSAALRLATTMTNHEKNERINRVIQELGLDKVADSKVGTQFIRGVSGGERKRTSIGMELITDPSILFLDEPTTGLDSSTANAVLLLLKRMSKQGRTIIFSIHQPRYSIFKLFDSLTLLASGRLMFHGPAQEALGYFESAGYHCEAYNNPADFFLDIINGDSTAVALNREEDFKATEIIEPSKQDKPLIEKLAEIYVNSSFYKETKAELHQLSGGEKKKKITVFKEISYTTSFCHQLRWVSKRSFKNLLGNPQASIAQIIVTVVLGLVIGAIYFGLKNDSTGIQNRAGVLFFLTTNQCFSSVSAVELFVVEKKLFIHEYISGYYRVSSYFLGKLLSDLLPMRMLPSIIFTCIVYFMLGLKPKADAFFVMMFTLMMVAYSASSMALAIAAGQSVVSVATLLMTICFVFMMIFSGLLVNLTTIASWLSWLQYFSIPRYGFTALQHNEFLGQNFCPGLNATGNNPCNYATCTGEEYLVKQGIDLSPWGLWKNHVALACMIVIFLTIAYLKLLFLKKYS
Procedure, shortened: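 MDCK II cells transfected with human ABCG2 fused C-terminally to GFP, washed in Krebs-HEPES buffer pH 7.0; ~30,000 cells/well, compound 30 min at 37 °C. 6 µM Hoechst 33342 solution added, fluorescence (ex 355/em 460 nm) every 60 s to 120 min. Final methanol ≤5%, DMSO ≤0.1%.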

[2] = Intrinsic cytotoxicity against MDCK2 cells over-expressing human ABCG2 incubated for 72 hrs by MTT assay; assay type: ADME, cell-based, Canis lupus familiaris, MDCK-II; settings: dog
Procedure, shortened: (§1)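 MDCK II cells incubated 72 h with compound dilutions, then MTT added; viability from formazan formation. […] Methanol (≤1.8%) and DMSO (≤1%) vehicle tested alone.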

[3] = Intrinsic cytotoxicity against parental MDCK2 cells incubated for 72 hrs by MTT assay; assay type: cell-based, Canis lupus familiaris, MDCK-II; settings: dog; procedure, shortened: as §1
ABCG2 [4] = assay: Therapeutic index, ratio of GI50 for intrinsic cytotoxicity against MDCK2 cells over-expressing human ABCG2 top IC50 for inhibition of c-terminal GFP-tagged human ABCG2 expressed in MDCK2 cells; assay type: toxicity, cell-based; settings: dog, read-out: RatioGI50
Procedure, shortened: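 Ratio of MTT GI50 (72 h, MDCK II) to IC50 from the Hoechst 33342 accumulation assay.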

ABCC1 = ABCC1 (Homo sapiens, UniProt P33527); assay: Inhibition of ABCC1 in human H69AR cells at 10 uM preincubated for 30 mins before calcein AM addition by calcein AM assay relative to CsA; assay type: cell-based; settings: probe calcein AM
ABCC1, sequence (P33527 whole entry): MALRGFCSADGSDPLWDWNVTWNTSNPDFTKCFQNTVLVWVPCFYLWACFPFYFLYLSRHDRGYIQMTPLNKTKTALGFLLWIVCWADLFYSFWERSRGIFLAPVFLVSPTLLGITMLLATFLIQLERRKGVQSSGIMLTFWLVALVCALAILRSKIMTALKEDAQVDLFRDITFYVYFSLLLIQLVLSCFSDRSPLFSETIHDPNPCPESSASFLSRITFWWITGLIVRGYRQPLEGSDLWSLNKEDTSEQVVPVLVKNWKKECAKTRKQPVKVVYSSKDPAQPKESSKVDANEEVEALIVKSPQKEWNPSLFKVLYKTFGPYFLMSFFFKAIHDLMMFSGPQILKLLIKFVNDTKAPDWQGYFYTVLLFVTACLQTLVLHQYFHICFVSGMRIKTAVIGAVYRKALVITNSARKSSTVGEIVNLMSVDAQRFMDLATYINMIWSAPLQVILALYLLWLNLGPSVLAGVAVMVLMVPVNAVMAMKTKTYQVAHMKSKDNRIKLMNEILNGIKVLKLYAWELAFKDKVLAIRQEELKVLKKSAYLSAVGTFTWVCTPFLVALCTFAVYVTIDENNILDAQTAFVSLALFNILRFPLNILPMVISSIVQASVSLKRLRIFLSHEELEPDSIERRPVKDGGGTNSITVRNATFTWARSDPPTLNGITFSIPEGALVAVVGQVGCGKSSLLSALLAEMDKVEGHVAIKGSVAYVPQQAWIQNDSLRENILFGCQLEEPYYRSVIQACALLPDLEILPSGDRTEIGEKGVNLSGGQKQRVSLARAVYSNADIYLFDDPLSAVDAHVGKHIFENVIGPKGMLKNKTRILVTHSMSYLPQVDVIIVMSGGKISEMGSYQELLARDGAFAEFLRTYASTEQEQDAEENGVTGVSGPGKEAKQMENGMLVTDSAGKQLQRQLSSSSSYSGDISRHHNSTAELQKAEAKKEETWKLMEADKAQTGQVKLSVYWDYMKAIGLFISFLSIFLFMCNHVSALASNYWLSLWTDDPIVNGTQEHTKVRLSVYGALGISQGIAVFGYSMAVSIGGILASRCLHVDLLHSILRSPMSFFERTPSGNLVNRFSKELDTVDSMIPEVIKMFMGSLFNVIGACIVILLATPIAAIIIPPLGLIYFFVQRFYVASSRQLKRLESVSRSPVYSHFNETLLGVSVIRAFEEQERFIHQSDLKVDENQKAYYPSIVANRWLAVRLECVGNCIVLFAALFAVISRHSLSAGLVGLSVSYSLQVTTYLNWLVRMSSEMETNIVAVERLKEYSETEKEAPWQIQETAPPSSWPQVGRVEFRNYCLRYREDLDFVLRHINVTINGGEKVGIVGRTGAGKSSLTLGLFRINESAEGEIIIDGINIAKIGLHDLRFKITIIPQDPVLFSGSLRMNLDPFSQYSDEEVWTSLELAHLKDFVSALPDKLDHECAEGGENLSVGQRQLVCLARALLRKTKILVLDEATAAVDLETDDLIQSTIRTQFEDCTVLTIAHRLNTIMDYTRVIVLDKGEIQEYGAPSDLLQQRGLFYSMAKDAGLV
Procedure, shortened: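 H69AR cells (ABCC1-overexpressing) washed in Krebs-HEPES buffer pH 7.0; ~30,000 cells/well preincubated with compound 30 min at 37 °C, 5% CO2. Then 1.25 µM calcein AM solution added, fluorescence at ex 485/em 520 nm every 60 s for 60 min at 37 °C. Screened at 10 µM; activity expressed relative to cyclosporine A.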

[5] = target: T1, Broad substrate specificity ATP-binding cassette transporter ABCG2; assay: Inhibition of c-terminal GFP-tagged human ABCG2 expressed in MDCK2 cells preincubated for 30 mins before Pheophorbide A addition by Pheophorbide A assay; assay type: cell-based
[6] = target: ATP-dependent translocase ABCB1 (Homo sapiens, UniProt P08183); assay: Inhibition of ABCB1 in human A2780adr cells preincubated for 30 mins before calcein AM addition by calcein AM assay; assay type: cell-based
ATP-dependent translocase ABCB1, sequence (P08183 whole entry): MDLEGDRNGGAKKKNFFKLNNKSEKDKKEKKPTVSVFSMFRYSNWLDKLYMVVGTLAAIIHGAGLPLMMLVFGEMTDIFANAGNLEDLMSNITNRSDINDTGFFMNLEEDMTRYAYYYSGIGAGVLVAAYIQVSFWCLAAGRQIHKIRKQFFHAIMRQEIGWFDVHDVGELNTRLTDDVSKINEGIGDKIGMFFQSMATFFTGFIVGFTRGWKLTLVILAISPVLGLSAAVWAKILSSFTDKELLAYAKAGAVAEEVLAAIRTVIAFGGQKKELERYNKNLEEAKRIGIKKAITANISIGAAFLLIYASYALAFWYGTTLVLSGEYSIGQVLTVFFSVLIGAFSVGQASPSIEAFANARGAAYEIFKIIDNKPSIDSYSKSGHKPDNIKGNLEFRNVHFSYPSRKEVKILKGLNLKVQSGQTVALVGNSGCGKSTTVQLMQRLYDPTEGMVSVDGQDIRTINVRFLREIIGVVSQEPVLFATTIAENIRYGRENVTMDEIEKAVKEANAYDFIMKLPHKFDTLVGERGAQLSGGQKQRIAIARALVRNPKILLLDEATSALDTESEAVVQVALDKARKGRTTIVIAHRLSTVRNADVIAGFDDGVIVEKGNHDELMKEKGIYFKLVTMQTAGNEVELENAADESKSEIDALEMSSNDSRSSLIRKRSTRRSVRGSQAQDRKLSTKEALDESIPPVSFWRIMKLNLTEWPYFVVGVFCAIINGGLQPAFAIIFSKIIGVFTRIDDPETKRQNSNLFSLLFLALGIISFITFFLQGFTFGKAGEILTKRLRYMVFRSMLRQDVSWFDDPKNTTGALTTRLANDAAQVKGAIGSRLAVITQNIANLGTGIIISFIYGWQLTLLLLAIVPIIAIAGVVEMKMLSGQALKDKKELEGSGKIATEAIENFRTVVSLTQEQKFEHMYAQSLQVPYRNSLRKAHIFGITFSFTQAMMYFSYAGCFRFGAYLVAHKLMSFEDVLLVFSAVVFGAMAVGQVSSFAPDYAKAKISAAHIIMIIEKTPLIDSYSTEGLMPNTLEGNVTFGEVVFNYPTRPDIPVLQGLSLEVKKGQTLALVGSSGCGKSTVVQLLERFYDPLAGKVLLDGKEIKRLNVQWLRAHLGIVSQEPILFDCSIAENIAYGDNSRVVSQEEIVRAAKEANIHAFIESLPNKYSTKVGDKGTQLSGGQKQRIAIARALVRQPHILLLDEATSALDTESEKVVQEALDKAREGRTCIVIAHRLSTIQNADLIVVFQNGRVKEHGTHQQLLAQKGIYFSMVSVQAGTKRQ
Procedure, shortened: (§2)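 A2780adr cells (ABCB1-overexpressing, doxorubicin-selected one passage every 10 passages) washed three times in Krebs-HEPES buffer pH 7.0; ~30,000 cells/well with compound dilutions, 30 min at 37 °C, 5% CO2. Calcein AM added (1.25 µM solution), fluorescence (ex 485/em 520 nm) read every 60 s for 60 min at 37 °C. Single-point screen at 10 µM relative to cyclosporine A; IC50 from full curves.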

ABCB1 = ABCB1 (Homo sapiens, UniProt P08183); assay: Inhibition of ABCB1 in human A2780adr cells at 10 uM preincubated for 30 mins before calcein AM addition by calcein AM assay relative to CsA; assay type: cell-based; settings: probe calcein AM; procedure, shortened: as §2
ABCB1, sequence (P08183 whole entry): as above

ABCG2 [7] = assay: Therapeutic index, ratio of GI50 for intrinsic cytotoxicity against MDCK2 cells over-expressing human ABCG2 top IC50 for inhibition of c-terminal GFP-tagged human ABCG2 expressed in MDCK2 cells relative to Ko143; assay type: toxicity, cell-based; settings: dog, read-out: TI

| SMILES | IC50 [1] | GI50 at 72 h [2] | GI50 at 72 h [3] | selectivity ratio (ABCG2 [4]) | IC50 [5] | other results |
| --- | --- | --- | --- | --- | --- | --- |
| Clc1ccc(Nc2nc(-c3ccccc3)nc3ccccc23)cc1 | 0.83 µM | 6.75 µM | 14.8 µM | 8.13 | – | – |
| COC(=O)c1ccc(Nc2nc(-c3ccccc3)nc3ccccc23)cc1 | 0.944 µM | – | – | – | – | inhibition at 10 µM (ABCC1): > 25% |
| CC(=O)Nc1cccc(Nc2nc(-c3ccccc3)nc3ccccc23)c1 | 0.278 µM | 12.9 µM | 30.9 µM | 46.4 | 0.224 µM | – |
| Oc1ccc(Nc2nc(-c3ccccc3)nc3ccccc23)cc1 | 0.204 µM | 12.2 µM | 26.9 µM | 59.8 | 0.304 µM | – |
| Cc1cccc(Nc2nc(-c3ccccc3)nc3ccccc23)c1 | 1.15 µM | 12.8 µM | 24 µM | 11.1 | – | IC50 [6]: 3 µM; inhibition at 10 µM (ABCB1): > 25% |
| Cc1ccc(Nc2nc(-c3ccccc3)nc3ccccc23)cc1 | 1.48 µM | – | – | – | – | – |
| O=C(O)c1ccc(Nc2nc(-c3ccccc3)nc3ccccc23)cc1 | 6.38 µM | – | – | – | – | inhibition at 10 µM (ABCC1): > 25% |
| COc1ccc(Nc2nc(-c3ccccc3)nc3ccccc23)cc1OC | 0.152 µM | 22.5 µM | 17 µM | 148 | – | IC50 [6]: 1.86 µM; inhibition at 10 µM (ABCB1): > 25% |
| O=[N+]([O-])c1cc(Nc2nc(-c3ccccc3)nc3ccccc23)ccc1O | 0.08 µM | 52.4 µM | 152 µM | 655 | 0.113 µM | selectivity ratio (ABCG2 [7]): 13 |
| Fc1cccc(Nc2nc(-c3ccccc3)nc3ccccc23)c1 | 0.355 µM | 17.2 µM | 27.5 µM | 48.5 | 0.405 µM | – |
| N#Cc1ccc(Nc2nc(-c3ccccc3)nc3ccccc23)cc1 | 0.0699 µM | 7.96 µM | 16.6 µM | 113 | 0.0845 µM | – |
| O=C(Nc1ccccc1C(=O)Nc1ccc(CCN2CCc3ccccc3C2)cc1)c1cnc2ccccc2c1 | 0.704 µM | – | – | – | 0.741 µM | – |
| CC(=O)Nc1cccc(Nc2cc(-c3ccccc3)nc3ccccc23)c1 | 1.63 µM | – | – | – | – | IC50 [6]: 0.66 µM; inhibition at 10 µM (ABCB1): > 25%; inhibition at 10 µM (ABCC1): > 25% |
| Ic1cccc(Nc2nc(-c3ccccc3)nc3ccccc23)c1 | 0.791 µM | 4.75 µM | 16.6 µM | – | – | – |
| Fc1cccc(Nc2cc(-c3ccccc3)nc3ccccc23)c1 | 2.13 µM | – | – | – | – | – |
| COc1ccc(Nc2nc(-c3ccccc3)nc3ccccc23)cc1F | 0.872 µM | – | – | – | 0.689 µM | – |
| CSc1cccc(Nc2nc(-c3ccccc3)nc3ccccc23)c1 | 1.19 µM | – | – | – | – | inhibition at 10 µM (ABCC1): > 25% |
| C#Cc1cccc(Nc2nc(-c3ccccc3)nc3ccccc23)c1 | 0.672 µM | – | – | – | 0.513 µM | – |
| COc1cccc(Nc2cc(-c3ccccc3)nc3ccccc23)c1 | 0.951 µM | – | – | – | – | IC50 [6]: 2.78 µM; inhibition at 10 µM (ABCB1): > 25% |
| Ic1ccc(Nc2nc(-c3ccccc3)nc3ccccc23)cc1 | 0.612 µM | 9.25 µM | 8.85 µM | 15.1 | – | – |
| CC(C)(C)c1cccc(Nc2nc(-c3ccccc3)nc3ccccc23)c1 | 1.07 µM | – | – | – | – | – |
| CSc1cccc(Nc2cc(-c3ccccc3)nc3ccccc23)c1 | 1.9 µM | – | – | – | – | IC50 [6]: 1.42 µM; inhibition at 10 µM (ABCB1): > 25%; inhibition at 10 µM (ABCC1): > 25% |
| CC(C)(C)OC(=O)c1ccc(Nc2nc(-c3ccccc3)nc3ccccc23)cc1 | 5.65 µM | – | – | – | – | – |
| Cc1cc(Nc2nc(-c3ccccc3)nc3ccccc23)ccc1I | 1.46 µM | – | – | – | – | – |
| O=S(=O)(F)c1ccc(Nc2nc(-c3ccccc3)nc3ccccc23)cc1 | 0.556 µM | – | – | – | – | – |
| N#Cc1ccc(Nc2cc(-c3ccccc3)nc3ccccc23)cc1 | 0.846 µM | – | – | – | – | IC50 [6]: 4.74 µM; inhibition at 10 µM (ABCB1): > 25% |
| COc1cc(Nc2nc(-c3ccccc3)nc3ccccc23)ccc1Br | 0.289 µM | – | – | – | 0.202 µM | – |
| Fc1ccc(Nc2nc(-c3ccccc3)nc3ccccc23)cc1 | 1.06 µM | 29 µM | 25.6 µM | 27.4 | – | – |
| CC(C)(C)c1ccc(Nc2nc(-c3ccccc3)nc3ccccc23)cc1 | 1.06 µM | – | – | – | – | – |
| COc1ccc2c3c([nH]c2c1)[C@H](CC(C)C)N1C(=O)[C@H](CCC(=O)OC(C)(C)C)NC(=O)[C@@H]1C3 | – | 11.1 µM | 10.9 µM | – | – | – |
